# Assay results: ChEMBL document CHEMBL1155016, “Locking the two ends of tetrapeptidic HTLV-I protease inhibitors inside the enzyme” (Bioorg Med Chem, 2008)
# Starred links: 1 amine or outer side, 2 acyl side, 3 side chain; linkers in the order of their positions; H or OH if unused. Non-standard residues stand in square brackets, D forms with d. Residues, ends and D or L forms follow the SMILES beside them. X1 = O=C([C@@H](O)[C@H](Cc1ccccc1)N[*:1])[*:2]; Thz(5,5-Me2) = CC1(C)SCN[C@@H]1C(=O)O; Phg = N[C@H](C(=O)O)c1ccccc1; Tle = CC(C)(C)[C@H](N)C(=O)O
# How the values were obtained:
# [1] = molecular target: Protease (Human immunodeficiency virus 1) (UniProt Q9YQ12); assay: Inhibition of HIV1 protease at 50 nM
# Sequence of Protease (Human immunodeficiency virus 1) (Q9YQ12 as listed by the source): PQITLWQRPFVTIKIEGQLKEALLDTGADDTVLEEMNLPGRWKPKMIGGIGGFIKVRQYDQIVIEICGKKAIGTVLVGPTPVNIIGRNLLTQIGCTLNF
# Protease = Protease (Human T-cell leukemia virus type I, UniProt Q82134, L40I); assay: Inhibition of HTLV1 protease L40I mutant
# Sequence of Protease (Q82134 entry or part of it L40I): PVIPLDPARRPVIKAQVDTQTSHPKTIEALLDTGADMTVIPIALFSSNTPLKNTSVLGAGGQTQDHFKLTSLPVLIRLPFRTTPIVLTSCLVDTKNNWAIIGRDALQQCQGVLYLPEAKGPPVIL
# How it was run: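 HTLV-I protease carrying the L40I substitution, which blocks autolysis and stabilises the enzyme; run by the group's earlier reported protocol; potency given as IC50 in nM.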
Structure (SMILES),inhibition [1] [%],IC50 (Protease) [nM]
CCCC(=O)N[C@H](C(=O)N[C@H](C(=O)N[C@@H](Cc1ccccc1)[C@H](O)C(=O)N1CSC(C)(C)[C@H]1C(=O)NCC(C)(C)C)C(C)(C)C)c1ccccc1,> 98,74
CC(=O)N[C@H](C(=O)N[C@H](C(=O)N[C@@H](Cc1ccccc1)[C@H](O)C(=O)N1CSC(C)(C)[C@H]1C(=O)NC(C)C(C)(C)C)C(C)(C)C)c1ccccc1 (some centres undefined),> 98,106
CC(C)C(=O)N[C@H](C(=O)N[C@H](C(=O)N[C@@H](Cc1ccccc1)[C@H](O)C(=O)N1CSC(C)(C)[C@H]1C(=O)NCC(C)(C)C)C(C)(C)C)c1ccccc1,> 98,78
CC(C)CNC(=O)[C@H]1N(C(=O)[C@@H](O)[C@H](Cc2ccccc2)NC(=O)[C@@H](NC(=O)[C@@H](NC(=O)C(C)C)c2ccccc2)C(C)(C)C)CSC1(C)C,> 98,94
CC(C)C(C)NC(=O)[C@H]1N(C(=O)[C@@H](O)[C@H](Cc2ccccc2)NC(=O)[C@@H](NC(=O)[C@@H](NC(=O)C2CC2)c2ccccc2)C(C)(C)C)CSC1(C)C (some centres undefined),> 98,90
CC(C)CNC(=O)[C@H]1N(C(=O)[C@@H](O)[C@H](Cc2ccccc2)NC(=O)[C@@H](NC(=O)[C@@H](NC(=O)CC(C)C)c2ccccc2)C(C)(C)C)CSC1(C)C,> 98,102
CC(=O)N[C@H](C(=O)N[C@H](C(=O)N[C@@H](Cc1ccccc1)[C@H](O)C(=O)N1CSC(C)(C)[C@H]1C(=O)NC(C)C(C)C)C(C)(C)C)c1ccccc1 (some centres undefined),> 98,136
CC(C)C(=O)N[C@H](C(=O)N[C@H](C(=O)N[C@@H](Cc1ccccc1)[C@H](O)C(=O)N1CSC(C)(C)[C@H]1C(=O)NC(C)C(C)C)C(C)(C)C)c1ccccc1 (some centres undefined),> 98,122
CC(NC(=O)[C@H]1N(C(=O)[C@@H](O)[C@H](Cc2ccccc2)NC(=O)[C@@H](NC(=O)[C@@H](NC(=O)C(C)(C)C)c2ccccc2)C(C)(C)C)CSC1(C)C)C(C)(C)C (some centres undefined),> 98,97
CC(NC(=O)[C@H]1N(C(=O)[C@@H](O)[C@H](Cc2ccccc2)NC(=O)[C@@H](NC(=O)[C@@H](N)c2ccccc2)C(C)(C)C)CSC1(C)C)C(C)(C)C (some centres undefined),> 98,156
CC(=O)N[C@H](C(=O)N[C@H](C(=O)N[C@@H](Cc1ccccc1)[C@H](O)C(=O)N1CSC(C)(C)[C@H]1C(=O)NCC(C)C)C(C)(C)C)c1ccccc1,> 98,107
CC(C)(C)[C@H](NC(=O)[C@@H](NC(=O)C1CC1)c1ccccc1)C(=O)N[C@@H](Cc1ccccc1)[C@H](O)C(=O)N1CSC(C)(C)[C@H]1C(=O)NCC1CC1,> 98,142
CCC(=O)N[C@H](C(=O)N[C@H](C(=O)N[C@@H](Cc1ccccc1)[C@H](O)C(=O)N1CSC(C)(C)[C@H]1C(=O)NCC(C)(C)C)C(C)(C)C)c1ccccc1,> 98,98
"CC[C@H](C)[C@H](NC(C)=O)C(=O)N[C@H](C(=O)N[C@@H](Cc1ccccc1)[C@H](O)C(=O)N1CSC(C)(C)[C@H]1C(=O)N[C@H](C(=O)N[C@@H](CCSC)C(N)=O)[C@@H](C)CC)[C@@H](C)CC (Ac-II[X1][Thz(5,5-Me2)]IM-NH2)",> 98,88
CC(C)CC(=O)N[C@H](C(=O)N[C@H](C(=O)N[C@@H](Cc1ccccc1)[C@H](O)C(=O)N1CSC(C)(C)[C@H]1C(=O)NC(C)C(C)(C)C)C(C)(C)C)c1ccccc1 (some centres undefined),> 98,84
CC(=O)N[C@H](C(=O)N[C@H](C(=O)N[C@@H](Cc1ccccc1)[C@H](O)C(=O)N1CSC(C)(C)[C@H]1C(=O)NCC(C)(C)C)C(C)(C)C)c1ccccc1,> 98,113

Structure (SMILES),inhibition [1] [%],IC50 (Protease) [nM]
CC(C)CC(=O)N[C@H](C(=O)N[C@H](C(=O)N[C@@H](Cc1ccccc1)[C@H](O)C(=O)N1CSC(C)(C)[C@H]1C(=O)NCC1CC1)C(C)(C)C)c1ccccc1,> 98,132
CCCC(=O)N[C@H](C(=O)N[C@H](C(=O)N[C@@H](Cc1ccccc1)[C@H](O)C(=O)N1CSC(C)(C)[C@H]1C(=O)NC(C)C(C)(C)C)C(C)(C)C)c1ccccc1 (some centres undefined),> 98,94
CCC(=O)N[C@H](C(=O)N[C@H](C(=O)N[C@@H](Cc1ccccc1)[C@H](O)C(=O)N1CSC(C)(C)[C@H]1C(=O)NC(C)C(C)(C)C)C(C)(C)C)c1ccccc1 (some centres undefined),> 98,103
CC(C)(C)CNC(=O)[C@H]1N(C(=O)[C@@H](O)[C@H](Cc2ccccc2)NC(=O)[C@@H](NC(=O)[C@@H](N)c2ccccc2)C(C)(C)C)CSC1(C)C,> 98,180
C=CCCC(=O)N[C@H](C(=O)N[C@H](C(=O)N[C@@H](Cc1ccccc1)[C@H](O)C(=O)N1CSC(C)(C)[C@H]1C(=O)NC(C)C(C)C)C(C)(C)C)c1ccccc1 (some centres undefined),> 98,87
CC(C)C(=O)N[C@H](C(=O)N[C@H](C(=O)N[C@@H](Cc1ccccc1)[C@H](O)C(=O)N1CSC(C)(C)[C@H]1C(=O)NCC1CC1)C(C)(C)C)c1ccccc1,> 98,134
CC(C)C(C)NC(=O)[C@H]1N(C(=O)[C@@H](O)[C@H](Cc2ccccc2)NC(=O)[C@@H](NC(=O)[C@@H](NC(=O)C(C)(C)C)c2ccccc2)C(C)(C)C)CSC1(C)C (some centres undefined),> 98,133
CSCC[C@H](NC(=O)[C@@H](NC(=O)[C@@H]1CCCN1C(=O)[C@@H](O)[C@H](Cc1ccccc1)NC(=O)[C@@H](NC(=O)[C@H](CCC(N)=O)NC(=O)[C@@H]1CCCN1)C(C)C)C(C)C)C(=O)N[C@@H](Cc1cnc[nH]1)C(=O)O,> 98,159
CC(C)CCNC(=O)[C@H]1N(C(=O)[C@@H](O)[C@H](Cc2ccccc2)NC(=O)[C@@H](NC(=O)[C@@H](N)c2ccccc2)C(C)(C)C)CSC1(C)C,> 98,372
CC(C)C(=O)N[C@H](C(=O)N[C@H](C(=O)N[C@@H](Cc1ccccc1)[C@H](O)C(=O)N1CSC(C)(C)[C@H]1C(=O)NC(C)C(C)(C)C)C(C)(C)C)c1ccccc1 (some centres undefined),> 98,84
CCC(=O)N[C@H](C(=O)N[C@H](C(=O)N[C@@H](Cc1ccccc1)[C@H](O)C(=O)N1CSC(C)(C)[C@H]1C(=O)NC(C)C(C)C)C(C)(C)C)c1ccccc1 (some centres undefined),> 98,129
"CC[C@H](C)[C@H](NC(=O)[C@H]1N(C(=O)[C@@H](O)[C@H](Cc2ccccc2)NC(=O)[C@@H](NC(=O)[C@@H](NC(C)=O)c2ccccc2)C(C)(C)C)CSC1(C)C)C(N)=O (Ac-[Phg][Tle][X1][Thz(5,5-Me2)]I-NH2)",> 98,144
CCCC(=O)N[C@H](C(=O)N[C@H](C(=O)N[C@@H](Cc1ccccc1)[C@H](O)C(=O)N1CSC(C)(C)[C@H]1C(=O)NC(C)C(C)C)C(C)(C)C)c1ccccc1 (some centres undefined),> 98,659
CC(C)CNC(=O)[C@H]1N(C(=O)[C@@H](O)[C@H](Cc2ccccc2)NC(=O)[C@@H](NC(=O)[C@@H](N)c2ccccc2)C(C)(C)C)CSC1(C)C,> 98,332
CC(C)(C)CNC(=O)[C@H]1N(C(=O)[C@@H](O)[C@H](Cc2ccccc2)NC(=O)[C@@H](NC(=O)[C@@H](NC(=O)C2CC2)c2ccccc2)C(C)(C)C)CSC1(C)C,> 98,86
CCC(=O)N[C@H](C(=O)N[C@H](C(=O)N[C@@H](Cc1ccccc1)[C@H](O)C(=O)N1CSC(C)(C)[C@H]1C(=O)NCC1CC1)C(C)(C)C)c1ccccc1,> 98,145
